Key:
[1] = biological target: Programmed cell death 1 ligand 1 (Homo sapiens) (UniProt Q9NZQ7); assay: Inhibition of [89Zr]Zr-atezolizumab binding from human PD-L1 transfected in CHO cells assessed as radioligand activity at 200 nM preincubated for 30 mins followed by [89Zr]Zr-atezolizumab addition measured after 60 mins by Wizard2 gamma counter analysis (reference value: 8.4 %); assay type: cell-based; design: scale not given: the % may be the effect or the level left; details: time 90.0 min
[2] = Drug uptake in mouse B16-F10 cells expressing PD-L1 in xenograft model; assay type: ADME, cell-based; details: in vivo
[3] = biological target: T1, Programmed cell death protein 1/Programmed cell death 1 ligand 1 (Homo sapiens, UniProt Q9NZQ7); assay: Inhibition of Ig-tagged PD-1 (unknown origin)/His-tagged PD-L1 (unknown origin) protein-protein interaction preincubated with PD-L1 for 15 mins followed by PD-1 addition measured after 15 mins by HTRF assay; assay type: protein-complex assay
T1 sequence (Q15116 whole entry): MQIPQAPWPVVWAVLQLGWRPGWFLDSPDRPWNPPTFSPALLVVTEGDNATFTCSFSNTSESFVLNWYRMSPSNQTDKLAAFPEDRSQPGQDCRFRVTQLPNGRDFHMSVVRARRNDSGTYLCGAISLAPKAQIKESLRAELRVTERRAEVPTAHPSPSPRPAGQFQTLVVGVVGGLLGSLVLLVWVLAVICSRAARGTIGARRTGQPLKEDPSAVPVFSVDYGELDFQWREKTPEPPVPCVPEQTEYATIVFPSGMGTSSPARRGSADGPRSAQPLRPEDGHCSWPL
T1 sequence (Q9NZQ7 whole entry): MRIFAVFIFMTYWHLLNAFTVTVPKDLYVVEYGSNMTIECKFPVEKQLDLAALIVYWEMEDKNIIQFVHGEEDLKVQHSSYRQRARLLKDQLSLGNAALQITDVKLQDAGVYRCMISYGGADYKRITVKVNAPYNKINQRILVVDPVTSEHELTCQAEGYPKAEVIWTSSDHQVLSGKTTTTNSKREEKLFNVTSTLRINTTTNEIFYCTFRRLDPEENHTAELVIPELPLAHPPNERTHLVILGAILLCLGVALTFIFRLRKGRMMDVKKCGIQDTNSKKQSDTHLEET

[4] = biological target: T1, Programmed cell death protein 1/Programmed cell death 1 ligand 1; assay: Inhibition of His-tagged PD-1 (unknown origin)/hFc-tagged PD-L1 (unknown origin) protein-protein interaction incubated for 15 mins by HTRF assay; assay type: protein-complex assay
Outline: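 Small molecules were tested as 10-fold dilution series at a constant final 0.2% DMSO. IC50 came from a four-parameter variable-slope fit of normalized data, with three independent repeats.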

[5] = tested on: CHO; assay: Biodistribution in CHO cells expressing hPD-L1 xenografted in NSG mouse co-xenografted with CHO-K1 cells at 31.91 +/- 3.05 MBq measured for 30 to 70 mins by Wizard2 gamma counter analysis; assay type: ADME, organism-based, Cricetulus griseus; details: chinese hamster, in vivo, time 30-70 min
Outline: (§1)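 Male NSG mice, 8–10 weeks old, carried subcutaneous CHO-K1 and CHO-hPD-L1 xenografts on opposite flanks (1.5 × 10^6 cells each in PBS/matrigel 1:1). Eleven days after inoculation, radiotracer was injected into the lateral tail vein under isoflurane. Organs were collected at 30, 40 and 70 min, wet-weighed and gamma-counted for 30 s. Counts were background- and decay-corrected to injection, expressed as %ID/g.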

[6] = tested on: CHO-K1; assay: Biodistribution in CHO-K1 cells xenografted in NSG mouse co-xenografted with CHO cells expressing hPD-L1 at 31.91 +/- 3.05 MBq measured for 30 to 70 mins by Wizard2 gamma counter analysis; assay type: ADME, organism-based, Cricetulus griseus; details: chinese hamster, in vivo, time 30-70 min; outline: as §1
[7] = Stability in mouse plasma assessed as compound remaining measured for 60 mins by HPLC analysis; assay type: ADME, cell-free; details: read-out: Stability
Outline: (§2)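 Formulated radiotracer (25 μL) was incubated in 1250 μL pooled mouse or human plasma at 37 °C. At 0, 15, 30 and 60 min, aliquots were quenched with equal-volume MeCN and centrifuged (4 min, 4 °C, 21,380g). Intact tracer (%) was measured by reversed-phase radio-HPLC.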

[8] = Stability in human plasma assessed as compound remaining measured for 60 mins by HPLC analysis; assay type: ADME, cell-free; details: read-out: Stability; outline: as §2
[9] = Biodistribution in kidney of NSG mouse xenografted with CHO-K1 cells/CHO cells expressing hPD-L1 at 31.91 +/- 3.05 MBq measured for 30 to 70 mins by Wizard2 gamma counter analysis; assay type: ADME, organism-based; details: in vivo, time 30-70 min; outline: as §1
[10] = Biodistribution in lung of NSG mouse xenografted with CHO-K1 cells/CHO cells expressing hPD-L1 at 31.91 +/- 3.05 MBq measured for 30 to 70 mins by Wizard2 gamma counter analysis; assay type: ADME, organism-based; details: in vivo, time 30-70 min; outline: as §1
[11] = Biodistribution in liver of NSG mouse xenografted with CHO-K1 cells/CHO cells expressing hPD-L1 at 31.91 +/- 3.05 MBq measured for 30 to 70 mins by Wizard2 gamma counter analysis; assay type: ADME, organism-based; details: in vivo, time 30-70 min; outline: as §1
[12] = Drug metabolism in brain of NSG mouse xenografted with CHO-K1 cells/CHO cells expressing hPD-L1 assessed as accumulation of radiometabolite formation at 31.91 +/- 3.05 MBq measured for 60 mins by micro-PET analysis; assay type: ADME, tissue-based; details: in vivo, 1 h
[13] = Drug metabolism in white adipose tissue of NSG mouse xenografted with CHO-K1 cells/CHO cells expressing hPD-L1 assessed as accumulation of radiometabolite formation at 31.91 +/- 3.05 MBq measured for 60 mins by micro-PET analysis; assay type: ADME, tissue-based; details: in vivo, 1 h
[14] = Biodistribution in brain of NSG mouse xenografted with CHO-K1 cells/CHO cells expressing hPD-L1 at 31.91 +/- 3.05 MBq measured for 60 mins by micro-PET analysis; assay type: ADME, organism-based; details: in vivo, 1 h
Outline: (§3)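 Dynamic whole-body μPET/CT ran up to 60 min and was reconstructed by OSEM3D/MAP. Volumes of interest came from fused PET/CT, with uptake normalized to injected dose and volume as %ID/cc.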

[15] = Biodistribution in white adipose tissue of NSG mouse xenografted with CHO-K1 cells/CHO cells expressing hPD-L1 at 31.91 +/- 3.05 MBq measured for 60 mins by micro-PET analysis; assay type: ADME, organism-based; details: in vivo, 1 h; outline: as §3
[16] = tested on: CHO; assay: Biodistribution in CHO cells expressing hPD-L1 xenografted in NSG mouse co-xenografted with CHO-K1 cells at 31.91 +/- 3.05 MBq measured for 60 mins by micro-PET analysis; assay type: ADME, organism-based, Cricetulus griseus; details: chinese hamster, in vivo, 1 h; outline: as §3
[17] = Biodistribution in kidney of NSG mouse xenografted with CHO-K1 cells/CHO cells expressing hPD-L1 at 31.91 +/- 3.05 MBq measured for 60 mins by micro-PET analysis; assay type: ADME, organism-based; details: in vivo, 1 h; outline: as §3
[18] = tested on: CHO-K1; assay: Biodistribution in CHO-K1 cells xenografted in NSG mouse co-xenografted with CHO cells expressing hPD-L1 at 31.91 +/- 3.05 MBq measured for 60 mins by micro-PET analysis; assay type: ADME, organism-based, Cricetulus griseus; details: chinese hamster, in vivo, 1 h; outline: as §3
[19] = Biodistribution in gall bladder of NSG mouse xenografted with CHO-K1 cells/CHO cells expressing hPD-L1 at 31.91 +/- 3.05 MBq measured for 60 mins by micro-PET analysis; assay type: ADME, organism-based; details: in vivo, 1 h; outline: as §3
[20] = Biodistribution in intestine of NSG mouse xenografted with CHO-K1 cells/CHO cells expressing hPD-L1 at 31.91 +/- 3.05 MBq measured for 60 mins by micro-PET analysis; assay type: ADME, organism-based; details: in vivo, 1 h; outline: as §3
[21] = Biodistribution in liver of NSG mouse xenografted with CHO-K1 cells/CHO cells expressing hPD-L1 at 31.91 +/- 3.05 MBq measured for 60 mins by micro-PET analysis; assay type: ADME, organism-based; details: in vivo, 1 h; outline: as §3
[22] = biological target: Programmed cell death 1 ligand 1 (Homo sapiens) (UniProt Q9NZQ7); assay: Inhibition of [89Zr]Zr-atezolizumab binding from human PD-L1 transfected in CHO cells assessed as radioligand activity at 5000 nM preincubated for 30 mins followed by [89Zr]Zr-atezolizumab addition measured after 60 mins by Wizard2 gamma counter analysis (reference value: 8.4 %); assay type: cell-based; design: scale not given: the % may be the effect or the level left; details: time 90.0 min
[23] = Drug uptake in human A-375 cells expressing PD-L1 xenografted in bilateral tumors bearing BALB/c mouse model at ~2.5 MBq measured for 120 mins by autoradiography; assay type: ADME, cell-based; details: in vivo, 2 h
[24] = Drug uptake in human A-375 cells xenografted in bilateral tumors bearing BALB/c mouse model at ~2.5 MBq measured for 120 mins by autoradiography; assay type: ADME, cell-based; details: in vivo, 2 h
[25] = Biodistribution in bilateral tumors bearing BALB/c mouse model assessed as ratio of drug uptake in human A-375 cells expressing PD-L1 to drug uptake in human A-375 cells at ~2.5 MBq measured for 120 mins by autoradiography; assay type: ADME, organism-based, Neoplasm; details: a-375, 2 h
[26] = Drug uptake in human A-375 cells expressing PD-L1 xenografted in bilateral tumors bearing BALB/c mouse model at ~7.4 MBq measured for 50 mins by micro-PET imaging analysis; assay type: ADME, cell-based; details: in vivo
[27] = Drug uptake in human A-375 cells xenografted in bilateral tumors bearing BALB/c mouse model at ~7.4 MBq measured for 50 mins by micro-PET imaging analysis; assay type: ADME, cell-based; details: in vivo
[28] = Biodistribution in bilateral tumors bearing BALB/c mouse model assessed as ratio of drug uptake in human A-375 cells expressing PD-L1 to drug uptake in human A-375 cells at ~7.4 MBq measured for 50 mins by micro-PET imaging analysis; assay type: ADME, organism-based, Neoplasm; details: a-375, 50 min

Sequence of Programmed cell death 1 ligand 1 (Homo sapiens) (Q9NZQ7 whole entry): as above

Which Activity [1] does the source give for `CCOC(=O)/C(C#N)=C/c1cccc(C#N)c1` here?
The Activity was 0%.

With `Cc1c(COc2cc(OCc3cccc(OS(=O)(=O)[18F])c3)c(CNC(CO)(CO)CO)cc2Cl)cccc1-c1ccc2c(c1)OCCO2` as the molecule, how does the Drug uptake [2] read?
Its Drug uptake is 3.33 %ID/ml.

Which IC50 [3] does the source give for `Cc1cc(CN2CCCCC2C(=O)O)ccc1OCc1cccc(-c2ccccc2)c1C` (configuration not stated) here?
Its IC50 is 6 nM.

Which IC50 [4] does the source give for `N#Cc1cncc(COc2cc(OCc3cccc(-c4ccccc4)c3Br)c(Cl)cc2CN2CCCC[C@H]2C(=O)O)c1` here?
The IC50 was 0.01 nM.

For `CCOc1cccc(-c2cccc(COc3cc(OC)c(CNCCNC(C)=O)c(OC)c3)c2C)c1`, which IC50 [3] is on record?
The IC50 was 110 nM.

With `COc1cc(OCc2cccc(-c3ccc4c(c3)OCCO4)c2C)cc(OC)c1CNCCNC(C)=O` as the molecule, how does the IC50 [3] read?
The IC50 was 6 nM.

Which Drug uptake [5] does the source give for `Cc1c(COc2cc(OCc3ccnc(C#N)c3)c(CN([11CH3])CCO)cc2Cl)cccc1-c1ccc2c(c1)OCCO2` here?
The Drug uptake was under 1.5 % ID/g.

What about the Drug uptake [6] of the same molecule?
Its Drug uptake is under 1.5 % ID/g.

And the remaining at 1 h [7]?
Its remaining at 1 h is over 99%.

And the remaining at 1 h [8]?
Its remaining at 1 h is over 99%.

And the Drug uptake [9]?
The Drug uptake was “Active”.

And the Drug uptake [10]?
Its Drug uptake is “Active”.

And the Drug uptake [11]?
The Drug uptake was “Active”.

What about the Drug metabolism [12] of the same molecule?
The Drug metabolism was “Metabolite_Notdetected”.

What about the Drug metabolism [13] of the same molecule?
The Drug metabolism was “Metabolite_Notdetected”.

What about the Drug uptake [14] of the same molecule?
The Drug uptake was under 1.2 %ID/cc.

What about the Drug uptake [15] of the same molecule?
The Drug uptake was under 1.2 %ID/cc.

What about the Drug uptake [16] of the same molecule?
Its Drug uptake is under 1.2 %ID/cc.

What about the Drug uptake [17] of the same molecule?
The Drug uptake was “Active”.

And the Drug uptake [18]?
Its Drug uptake is under 1.2 %ID/cc.

And the Drug uptake [19]?
The Drug uptake was “Active”.

And the Drug uptake [20]?
Its Drug uptake is “Active”.

And the Drug uptake [21]?
Its Drug uptake is “Active”.

Which Activity [22] does the source give for `Cc1c(COc2cc(OCc3ccnc(C#N)c3)c(CN(C)[C@H](CO)C(=O)O)cc2Cl)cccc1-c1ccc2c(c1)OCCO2` here?
Its Activity is 4.2%.

Which Activity [22] does the source give for `Cc1c(COc2cc(OCc3ccnc(C#N)c3)c(CN(C)CCO)cc2Cl)cccc1-c1ccc2c(c1)OCCO2` here?
Its Activity is 4.7%.

What does the source list for `Cc1c(COc2cc(OCc3cccc(C#N)c3)c(CNCCNC(=O)CO/N=C/[C@H]([18F])[C@@H](O)[C@H](O)[C@H](O)CO)cc2Cl)cccc1-c1ccc2c(c1)OCCO2`?
Drug uptake [23]: 3.98 % ID/g; Drug uptake [24]: 1.38 % ID/g; Ratio [25]: 2.9

With `N#Cc1cc(COc2cc(OCc3cccc(-c4ccc5c(c4)OCCO5)c3Br)c(Cl)cc2CN2CCCC[C@H]2C(=O)O)ccn1` as the molecule, how does the IC50 [4] read?
Its IC50 is 0.001 nM.

Which Drug uptake [26] does the source give for `Cc1c(COc2cc(OCc3cccc(C#N)c3)c(CN3CCN(CCOCCOCCOCC[18F])CC3)cc2Cl)cccc1-c1ccc2c(c1)OCCO2` here?
Its Drug uptake is 3.53 %ID/ml.

And the Drug uptake [27]?
The Drug uptake was 1.19 %ID/ml.

And the Ratio [28]?
Its Ratio is 3.
